Laboratory results published in ChEMBL document CHEMBL2086286, “Synthesis, antitumor, cytotoxic and antioxidant evaluation of some new pyrazolotriazines attached to antipyrine moiety” (Eur J Med Chem, 2012).
≈ marks a conversion by molar mass, not a printed value. Where “and” joins values, the source holds several entries; their conditions need not be identical. Identical values can stand only once. Calls of active or inactive are those of the source. The calls are words filed in the database; no cut-off is given here.

Tested on: HepG2
Assay: Cytotoxicity against human HepG2 cells after 96 hrs by MTT assay
Assay type: functional, cell-based
Conditions: HepG2, 96 h

Row | Structure (SMILES) | IC50 [µg/mL]
1 | CC(=N)/C(C#N)=N\Nc1n[nH]c(C)c1/N=N/c1c(C)n(C)n(-c2ccccc2)c1=O | 70.8 (≈ 175 µM)
2 | Cc1nn2c3c(nnc2c1/N=N/c1c(C)n(C)n(-c2ccccc2)c1=O)C(=O)CCC3 | 55.3 (≈ 133 µM)
3 | CC(=N)c1nnc2c(/N=N/c3c(C)n(C)n(-c4ccccc4)c3=O)c(C)nn2c1N | 139 (≈ 343 µM)
4 | Cc1nn2c(nnc3c(N)c(C#N)c(N)nc32)c1/N=N/c1c(C)n(C)n(-c2ccccc2)c1=O | 203 (≈ 448 µM)
5 | CC(=N)/C(C#N)=N\Nc1c(C)n(C)n(-c2ccccc2)c1=O | 8.3 (≈ 28 µM)
6 | Cc1[nH]nc(N/N=C(\SC#N)C(=O)c2ccccc2)c1/N=N/c1c(C)n(C)n(-c2ccccc2)c1=O | 95.3 (≈ 191 µM)
7 | Cc1[nH]nc(N/N=C(\C#N)c2nc3ccccc3s2)c1/N=N/c1c(C)n(C)n(-c2ccccc2)c1=O | 179 (≈ 360 µM)
8 | O=c1[nH]cc(F)c(=O)[nH]1 [FLUOROURACIL] | 9.1 (≈ 70 µM)
9 | CCOC(=O)/C(C#N)=N/Nc1n[nH]c(C)c1/N=N/c1c(C)n(C)n(-c2ccccc2)c1=O | 153 (≈ 352 µM)
10 | Cc1[nH]nc(NN=C(C#N)C#N)c1/N=N/c1c(C)n(C)n(-c2ccccc2)c1=O | 183 (≈ 470 µM)

Tested on: not listed separately
Assay: Antioxidant activity assessed as ABTS free radical scavenging activity at 1 mg/mL by spectroscopic analysis
Assay type: functional
Conditions: not given
How it was run: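 ABTS radical cation generated by reacting ABTS with MnO2 (25 mg/mL) in phosphate buffer pH 7, then centrifuged and filtered. Absorbance read at 734 nm before and after adding test sample (1 mg/mL in MeOH/buffer 1:1). % inhibition = [A(control) − A(test)]/A(control) × 100. Ascorbic acid (2 mM) as positive control; solvent blank without ABTS.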

Row | Structure (SMILES) | inhibition [%]
11 | O=C1O[C@H]([C@@H](O)CO)C(O)=C1O | 92.3
12 | CC(=N)/C(C#N)=N\Nc1n[nH]c(C)c1/N=N/c1c(C)n(C)n(-c2ccccc2)c1=O | 28.6
13 | Cc1nn2c3c(nnc2c1/N=N/c1c(C)n(C)n(-c2ccccc2)c1=O)C(=O)CCC3 | 52.5
14 | CC(=N)c1nnc2c(/N=N/c3c(C)n(C)n(-c4ccccc4)c3=O)c(C)nn2c1N | 24.4
15 | Cc1nn2c(nnc3c(N)c(C#N)c(N)nc32)c1/N=N/c1c(C)n(C)n(-c2ccccc2)c1=O | 8.28
16 | CC(=N)/C(C#N)=N\Nc1c(C)n(C)n(-c2ccccc2)c1=O | 80.9
17 | Cc1[nH]nc(N/N=C(\SC#N)C(=O)c2ccccc2)c1/N=N/c1c(C)n(C)n(-c2ccccc2)c1=O | 17.6
18 | Cc1[nH]nc(N/N=C(\C#N)c2nc3ccccc3s2)c1/N=N/c1c(C)n(C)n(-c2ccccc2)c1=O | 19.3
19 | CCOC(=O)/C(C#N)=N/Nc1n[nH]c(C)c1/N=N/c1c(C)n(C)n(-c2ccccc2)c1=O | 21.6
20 | Cc1[nH]nc(NN=C(C#N)C#N)c1/N=N/c1c(C)n(C)n(-c2ccccc2)c1=O | 17.2

Tested on: Vero
Assay: Cytotoxicity against African green monkey Vero cells after 96 hrs by MTT assay
Assay type: cell-based
Conditions: Chlorocebus sabaeus

Row | Structure (SMILES) | IC50 [µg/mL]
21 | CC(=N)/C(C#N)=N\Nc1n[nH]c(C)c1/N=N/c1c(C)n(C)n(-c2ccccc2)c1=O | 735 (≈ 1820 µM)
22 | Cc1nn2c3c(nnc2c1/N=N/c1c(C)n(C)n(-c2ccccc2)c1=O)C(=O)CCC3 | 61.1 (≈ 147 µM)
23 | CC(=N)c1nnc2c(/N=N/c3c(C)n(C)n(-c4ccccc4)c3=O)c(C)nn2c1N | 164 (≈ 406 µM)
24 | Cc1nn2c(nnc3c(N)c(C#N)c(N)nc32)c1/N=N/c1c(C)n(C)n(-c2ccccc2)c1=O | 220 (≈ 485 µM)
25 | CC(=N)/C(C#N)=N\Nc1c(C)n(C)n(-c2ccccc2)c1=O | 10 (≈ 33.7 µM)
26 | Cc1[nH]nc(N/N=C(\SC#N)C(=O)c2ccccc2)c1/N=N/c1c(C)n(C)n(-c2ccccc2)c1=O | 96.8 (≈ 194 µM)
27 | Cc1[nH]nc(N/N=C(\C#N)c2nc3ccccc3s2)c1/N=N/c1c(C)n(C)n(-c2ccccc2)c1=O | 181 (≈ 364 µM)
28 | O=c1[nH]cc(F)c(=O)[nH]1 [FLUOROURACIL] | 6.4 (≈ 49.2 µM)
29 | CCOC(=O)/C(C#N)=N/Nc1n[nH]c(C)c1/N=N/c1c(C)n(C)n(-c2ccccc2)c1=O | 179 (≈ 412 µM)
30 | Cc1[nH]nc(NN=C(C#N)C#N)c1/N=N/c1c(C)n(C)n(-c2ccccc2)c1=O | 209 (≈ 537 µM)

Tested on: WI-38
Assay: Cytotoxicity against human WI38 cells after 96 hrs by MTT assay
Assay type: functional, cell-based
Conditions: WI-38, 96 h

Row | Structure (SMILES) | IC50 [µg/mL]
31 | CC(=N)/C(C#N)=N\Nc1n[nH]c(C)c1/N=N/c1c(C)n(C)n(-c2ccccc2)c1=O | 70.2 (≈ 174 µM)
32 | Cc1nn2c3c(nnc2c1/N=N/c1c(C)n(C)n(-c2ccccc2)c1=O)C(=O)CCC3 | 53 (≈ 127 µM)
33 | CC(=N)c1nnc2c(/N=N/c3c(C)n(C)n(-c4ccccc4)c3=O)c(C)nn2c1N | 175 (≈ 433 µM)
34 | Cc1nn2c(nnc3c(N)c(C#N)c(N)nc32)c1/N=N/c1c(C)n(C)n(-c2ccccc2)c1=O | 303 (≈ 667 µM)
35 | CC(=N)/C(C#N)=N\Nc1c(C)n(C)n(-c2ccccc2)c1=O | 13.8 (≈ 46.6 µM)
36 | Cc1[nH]nc(N/N=C(\SC#N)C(=O)c2ccccc2)c1/N=N/c1c(C)n(C)n(-c2ccccc2)c1=O | 92.8 (≈ 186 µM)
37 | Cc1[nH]nc(N/N=C(\C#N)c2nc3ccccc3s2)c1/N=N/c1c(C)n(C)n(-c2ccccc2)c1=O | 169 (≈ 341 µM)
38 | O=c1[nH]cc(F)c(=O)[nH]1 [FLUOROURACIL] | 4 (≈ 30.8 µM)
39 | CCOC(=O)/C(C#N)=N/Nc1n[nH]c(C)c1/N=N/c1c(C)n(C)n(-c2ccccc2)c1=O | 169 (≈ 389 µM)
40 | Cc1[nH]nc(NN=C(C#N)C#N)c1/N=N/c1c(C)n(C)n(-c2ccccc2)c1=O | 197 (≈ 508 µM)

Tested on: not listed separately
Assay: Cytotoxicity against mouse EAC after 2 hrs by trypan blue staining based hemocytometer analysis
Assay type: functional, Ehrlich
Conditions: not given
How it was run: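 Ehrlich ascites cells aspirated aseptically from the peritoneal cavity of a donor animal. Held in RPMI with 10% FBS at 37 °C, 5% CO2 for 2 h with compound at 25, 50 and 100 µg, final DMSO 0.1%. Dead cells counted by trypan blue staining on a hemocytometer; DMSO-only control viability exceeded 95%. 5-Fluorouracil as reference.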

Row | Structure (SMILES) | ED25 [µg] | ED100 [µg] | ED50 [µg]
41 | CC(=N)/C(C#N)=N\Nc1n[nH]c(C)c1/N=N/c1c(C)n(C)n(-c2ccccc2)c1=O | 1.3 | 80 | –
42 | Cc1nn2c3c(nnc2c1/N=N/c1c(C)n(C)n(-c2ccccc2)c1=O)C(=O)CCC3 | 0.67 | 91.4 | –
43 | CC(=N)c1nnc2c(/N=N/c3c(C)n(C)n(-c4ccccc4)c3=O)c(C)nn2c1N | 14.38 | 70.1 | –
44 | Cc1nn2c(nnc3c(N)c(C#N)c(N)nc32)c1/N=N/c1c(C)n(C)n(-c2ccccc2)c1=O | 62.53 | 40.6 | –
45 | CC(=N)/C(C#N)=N\Nc1c(C)n(C)n(-c2ccccc2)c1=O | 0.46 | 97.2 | –
46 | Cc1[nH]nc(N/N=C(\SC#N)C(=O)c2ccccc2)c1/N=N/c1c(C)n(C)n(-c2ccccc2)c1=O | 26.92 | 65.2 | –
47 | Cc1[nH]nc(N/N=C(\C#N)c2nc3ccccc3s2)c1/N=N/c1c(C)n(C)n(-c2ccccc2)c1=O | 11.17 | 70.8 | –
48 | O=c1[nH]cc(F)c(=O)[nH]1 [FLUOROURACIL] | 32.26 | 68 | 38.6
49 | CCOC(=O)/C(C#N)=N/Nc1n[nH]c(C)c1/N=N/c1c(C)n(C)n(-c2ccccc2)c1=O | 22.53 | 68.7 | –
50 | Cc1[nH]nc(NN=C(C#N)C#N)c1/N=N/c1c(C)n(C)n(-c2ccccc2)c1=O | 27.85 | 64 | –

Same assay, conditions: ehrlich

Row | Structure (SMILES) | IC50
51 | CC(=N)/C(C#N)=N\Nc1n[nH]c(C)c1/N=N/c1c(C)n(C)n(-c2ccccc2)c1=O | 97.5 µg and 60.1 µg
52 | Cc1nn2c3c(nnc2c1/N=N/c1c(C)n(C)n(-c2ccccc2)c1=O)C(=O)CCC3 | 99 µg and 80.2 µg
53 | CC(=N)c1nnc2c(/N=N/c3c(C)n(C)n(-c4ccccc4)c3=O)c(C)nn2c1N | 95.5 µg and 55 µg
54 | CC(=N)/C(C#N)=N\Nc1c(C)n(C)n(-c2ccccc2)c1=O | 100 µg
55 | Cc1[nH]nc(N/N=C(\SC#N)C(=O)c2ccccc2)c1/N=N/c1c(C)n(C)n(-c2ccccc2)c1=O | 94.3 µg and 48.1 µg
56 | Cc1[nH]nc(N/N=C(\C#N)c2nc3ccccc3s2)c1/N=N/c1c(C)n(C)n(-c2ccccc2)c1=O | 95 µg and 56.4 µg
57 | O=c1[nH]cc(F)c(=O)[nH]1 [FLUOROURACIL] | 97.3 µg
58 | CCOC(=O)/C(C#N)=N/Nc1n[nH]c(C)c1/N=N/c1c(C)n(C)n(-c2ccccc2)c1=O | 94.9 µg and 49.8 µg
59 | Cc1[nH]nc(NN=C(C#N)C#N)c1/N=N/c1c(C)n(C)n(-c2ccccc2)c1=O | 94.3 µg

Tested on: Nucleic Acid
Assay: Protective activity against bleomycin-iron complex-induced DNA damage at 0.1 mg/ml after 1 hr
Assay type: nucleic-acid assay
Conditions: not given
How it was run: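 Final reaction mixture: DNA 0.2 mg/mL, bleomycin 0.05 mg/mL, FeCl3 0.025 mM, MgCl2 5 mM, KH2PO4/KOH pH 7.0 30 mM, and test sample 0.1 mg/mL (in MeOH) or ascorbic acid 0.24 mM. Incubated 1 h at 37 °C, stopped with EDTA. DNA damage measured by adding 1% TBA and 25% HCl, heating 15 min at 80 °C, then reading absorbance.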

Row | Structure (SMILES) | Activity
60 | Cc1nn2c3c(nnc2c1/N=N/c1c(C)n(C)n(-c2ccccc2)c1=O)C(=O)CCC3 | Active
61 | CC(=N)/C(C#N)=N\Nc1c(C)n(C)n(-c2ccccc2)c1=O | Active
62 | Cc1[nH]nc(N/N=C(\SC#N)C(=O)c2ccccc2)c1/N=N/c1c(C)n(C)n(-c2ccccc2)c1=O | Active

Tested on: MCF7
Assay: Cytotoxicity against human MCF7 cells after 96 hrs by MTT assay
Assay type: functional, cell-based
Conditions: MCF7, 96 h

Row | Structure (SMILES) | IC50 [µg/mL]
63 | CC(=N)/C(C#N)=N\Nc1n[nH]c(C)c1/N=N/c1c(C)n(C)n(-c2ccccc2)c1=O | 69 (≈ 171 µM)
64 | Cc1nn2c3c(nnc2c1/N=N/c1c(C)n(C)n(-c2ccccc2)c1=O)C(=O)CCC3 | 68.2 (≈ 164 µM)
65 | CC(=N)c1nnc2c(/N=N/c3c(C)n(C)n(-c4ccccc4)c3=O)c(C)nn2c1N | 152 (≈ 375 µM)
66 | Cc1nn2c(nnc3c(N)c(C#N)c(N)nc32)c1/N=N/c1c(C)n(C)n(-c2ccccc2)c1=O | 419 (≈ 922 µM)
67 | CC(=N)/C(C#N)=N\Nc1c(C)n(C)n(-c2ccccc2)c1=O | 15.1 (≈ 51 µM)
68 | Cc1[nH]nc(N/N=C(\SC#N)C(=O)c2ccccc2)c1/N=N/c1c(C)n(C)n(-c2ccccc2)c1=O | 101 (≈ 202 µM)
69 | Cc1[nH]nc(N/N=C(\C#N)c2nc3ccccc3s2)c1/N=N/c1c(C)n(C)n(-c2ccccc2)c1=O | 164 (≈ 330 µM)
70 | O=c1[nH]cc(F)c(=O)[nH]1 [FLUOROURACIL] | 2.5 (≈ 19.2 µM)
71 | CCOC(=O)/C(C#N)=N/Nc1n[nH]c(C)c1/N=N/c1c(C)n(C)n(-c2ccccc2)c1=O | 150 (≈ 344 µM)
72 | Cc1[nH]nc(NN=C(C#N)C#N)c1/N=N/c1c(C)n(C)n(-c2ccccc2)c1=O | 221 (≈ 570 µM)
